We go through 1 compound from ChEMBL document CHEMBL5252635, “The Mycobacterium tuberculosis mycothiol S-transferase is divalent metal-dependent for mycothiol binding and transfer” (2023).

For experiment [1], the system named is Mycobacterium tuberculosis. Kind of experiment: Antibacterial activity against wild type Mycobacterium tuberculosis CDC1551 incubated for 10 days by resazurin dye based microtiter plate assay. The conditions noted are these: CDC1551, 240 h, time 10 day. It is filed as functional. A digest of the protocol: (§1)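 MIC in 7H9-ADC-Tween 80 medium. Strains (CDC1551 WT, rv0443 KO) grown to mid-log (OD600 ~0.8), diluted to OD600 0.01, exposed to serial antibiotic dilutions for 10 days at 37 °C; MIC read by resazurin blue test.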
(The colour change of resazurin is a common sign of viable cells or microbes.)

The test system of experiment [2] is Mycobacterium tuberculosis. Kind of experiment: Antibacterial activity against Mycobacterium tuberculosis rv0443 knockout strain incubated for 10 days by resazurin dye based microtiter plate assay. It is filed as functional. The conditions noted are these: rv0443, 240 h, time 10 day. A digest of the protocol:
as §1

Molecules are shown by their SMILES. Values after ≈ are worked out from the molar mass of the structure shown.

The term MIC denotes the lowest concentration that inhibits growth of the organism. Read a high MIC as weaker potency. In the case of `CO[C@H]1/C=C/O[C@@]2(C)Oc3c(C)c(O)c4c(O)c(c(/C=N/N5CCN(C)CC5)c(O)c4c3C2=O)NC(=O)/C(C)=C\C=C\[C@H](C)[C@H](O)[C@@H](C)[C@@H](O)[C@@H](C)[C@H](OC(C)=O)[C@@H]1C` [RIFAMPIN], the MIC in experiment [1] and in experiment [2] was 2.5 ng/mL (≈ 3.04 nM) in each case.
